Series [1] relates to HT-29. The series can be described thus: Cytotoxicity against human HT-29 cells assessed as cell viability after 48 hrs by alamar blue assay. The series is classed as functional, cell-based. The following applies: for IC50: HT-29, 48 h. In a few lines:
(§1)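 Alamar Blue viability assay on the human cell line named (origins given: HT-29 colorectal adenocarcinoma, HepG2 hepatocellular carcinoma, LAMA-84 myeloid leukemia, A549 lung adenocarcinoma, PC3 prostate metastasis, MCF-7 breast adenocarcinoma, ARPE-19 retinal pigment epithelium, BJ skin fibroblast). Exposure was 48 h. Sterol stocks were made in DMSO. IC50 is the concentration inhibiting 50% of cellular growth, given as the mean of at least three separate experiments.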
(In general: The colour change of resazurin is a common sign of viable cells or microbes.)

The test system of series [2] is HT-29. Put plainly: Cytotoxicity against human HT-29 cells assessed as inhibition of cell growth after 96 hrs by alamar blue assay. The series is classed as functional, cell-based. The following applies: HT-29, 96 h. In a few lines:
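HT-29 and ARPE-19 cells exposed for 96 h. ARPE-19 seeded at 5 10^3 cells/well for this period. Sterol stocks in DMSO. Viability by Alamar Blue. IC50 is the concentration inhibiting 50% of cellular growth, mean of at least three separate experiments.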

For series [3], the system named is A549. The series can be described thus: Cytotoxicity against human A549 cells assessed as cell viability after 48 hrs by alamar blue assay. The series is classed as functional, cell-based. The following applies: for IC50: A549, 48 h. In a few lines: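 Alamar Blue viability assay on the human cell line named (origins given: HT-29 colorectal adenocarcinoma, HepG2 hepatocellular carcinoma, LAMA-84 myeloid leukemia, A549 lung adenocarcinoma, PC3 prostate metastasis, MCF-7 breast adenocarcinoma, ARPE-19 retinal pigment epithelium, BJ skin fibroblast). Exposure was 48 h. Sterol stocks were made in DMSO.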

The subject of series [4] is PC-3. The series can be described thus: Cytotoxicity against human PC3 cells assessed as cell viability after 48 hrs by alamar blue assay. It counts as functional, cell-based. The following applies: for IC50: PC-3, 48 h. In a few lines:
as §1

The subject of series [5] is HepG2. Put plainly: Cytotoxicity against human HepG2 cells assessed as cell viability after 48 hrs by alamar blue assay. It counts as functional, cell-based. The following applies: for IC50: HepG2, 48 h. In a few lines: as §1
Series [6] deals with HT-29. Put plainly: Selectivity index, ratio of IC50 for human ARPE19 cells to IC50 for human HT-29 cells. The series is classed as functional.
Series [7] is described as follows: Cytotoxicity against human ARPE19 cells assessed as cell viability after 48 hrs by alamar blue assay. The following applies: for IC50: Homo sapiens, ARPE-19, 48 h; for Activity: human, arpe-19, 48 h. It counts as cell-based, ARPE-19. In a few lines:
as §1

Series [8] concerns LAMA-84. Put plainly: Cytotoxicity against human LAMA-84 cells assessed as cell viability after 48 hrs by alamar blue assay. The following applies: for IC50: LAMA-84, 48 h. It counts as functional, cell-based. In a few lines: as §1
Series [9] concerns BJ. Put plainly: Cytotoxicity against human BJ cells assessed as cell viability after 48 hrs by alamar blue assay. It counts as cell-based. The following applies: for IC50: Homo sapiens, BJ; for Activity: human, bj. In a few lines: as §1
Series [10] relates to SH-SY5Y. Put plainly: Cytotoxicity against human SH-SY5Y cells assessed as cell viability after 48 hrs by alamar blue assay. It counts as functional, cell-based. In a few lines:
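SH-SY5Y cells grown in DMEM/F12 (1:1) with L-glutamine, 10% heat-inactivated FBS, 100 units/mL penicillin and 0.1 mg/mL streptomycin, pH 7.4. Seeded at 5 10^3 cells/well and exposed to the sterols (DMSO stocks) for 48 h. Alamar Blue read-out. IC50 is the concentration inhibiting 50% of growth, mean of at least three separate experiments.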

The subject of series [11] is MCF7. The series can be described thus: Cytotoxicity against human MCF7 cells assessed as cell viability after 48 hrs by alamar blue assay. It counts as functional, cell-based. The following applies: for IC50: MCF7, 48 h. In a few lines: as §1

Broadly, the IC50 is the point on the concentration scale where inhibition reaches its midpoint. For `CCCO[C@@H]1C[C@H]2[C@@H]3CC[C@H]([C@H](C)CCCC(C)C)[C@@]3(C)CC[C@@H]2[C@@]2(C)CC[C@H](O)C[C@]12O`, the IC50 in [1] worked out at 25.9 µM.

Turning to `CC(=O)O[C@H]1C=C2C[C@@H](O)CC[C@]2(C)[C@H]2CC[C@]3(C)[C@@H]([C@H](C)CCCC(C)C)CC[C@H]3[C@H]12`, the figures for the IC50 in series [1] and in series [2] were 26.8 µM and 24.6 µM, respectively.

Regarding `CC(=O)N[C@@H]1C[C@H]2[C@@H]3CC[C@H]([C@H](C)CCCC(C)C)[C@@]3(C)CC[C@@H]2[C@@]2(C)CC[C@H](O)C[C@]12O`, the IC50 in series [3] amounted to 14.5 µM; in series [4], 19.2 µM; in series [1], 14.5 µM; in [5] it was 11.6 µM; in series [7], 19 µM. Moreover, in series [6], the “Ratio IC50” value was determined as 1.31.

With `CC(C)CCC[C@@H](C)[C@H]1CC[C@H]2[C@@H]3[C@@H](O)[C@H](O)[C@H]4C[C@@H](O)CC[C@]4(C)[C@H]3CC[C@]12C`, the IC50 in series [1] turned out to be 14.9 µM; in [7], 19.1 µM. The “Ratio IC50” value in series [6] amounted to 1.28.

Regarding `CC(C)CCC[C@@H](C)[C@H]1CC[C@H]2[C@@H]3C(=O)[C@H](O)[C@@]4(O)C[C@@H](O)CC[C@]4(C)[C@H]3CC[C@]12C`, the results for the IC50 in [1] and in [7] were 15.2 µM and 25.7 µM, respectively. In addition, the “Ratio IC50” value in [6] is 1.69.

`CO[C@@H]1C[C@H]2[C@@H]3CC[C@H]([C@H](C)CCCC(C)C)[C@@]3(C)CC[C@@H]2[C@@]2(C)CC[C@H](O)C[C@]12O`: the IC50 turned out to be 17.4 µM in [4]; 10 µM in [1]; 4.3 µM in series [8]; 17.4 µM in [9]; 13.3 µM in series [5]; 25.8 µM in series [7]. The “Ratio IC50” value in [6] came out at 2.58.

Turning to `CC(C)CCC[C@@H](C)[C@H]1CC[C@H]2[C@@H]3CC[C@@]4(O)[C@@H](O)[C@@H](O)CC[C@]4(C)[C@H]3CC[C@]12C`, the IC50 was determined as 31.8 µM in [3], 35.1 µM in [4], 34 µM in series [1] and 34.4 µM in series [5].

For `COc1cccc2c1C(=O)c1c(O)c3c(c(O)c1C2=O)C[C@@](O)(C(=O)CO)C[C@@H]3O[C@H]1C[C@H](N)[C@H](O)[C@H](C)O1` [DOXORUBICIN], the 50% inhibitory concentration (IC50) in [10] amounted to 0.5 µM.

Consider `CC(C)CCC[C@@H](C)[C@H]1CC[C@H]2[C@@H]3C[C@@H](O)[C@@]4(O)C[C@@H](O)CC[C@]4(C)[C@H]3CC[C@]12C` [CHOLESTAN-3beta,5alpha,6beta-TRIOL], for which the IC50 in series [10] was determined as 17.2 µM. Moreover, the “Ratio IC50” value in [6] is recorded as 1.48.

Turning to `CC(=O)O[C@H]1CC[C@]2(C)[C@H]3CC[C@]4(C)[C@@H]([C@H](C)CCCC(C)C)CC[C@H]4[C@@H]3[C@@H](OC(C)=O)C(=O)[C@@]2(O)C1`, the IC50 in series [1] stood at 27.2 µM.

With `CC(=O)O[C@H]1CC[C@]2(C)[C@H]3CC[C@]4(C)[C@@H]([C@H](C)CCCC(C)C)CC[C@H]4[C@@H]3C[C@@H](O)[C@@]2(O)[C@H]1O`, the values for the IC50 in series [1], in series [2] and in series [7] were 17.7 µM, 14.2 µM and 28.8 µM, respectively. Also, the “Ratio IC50” value in series [6] is 1.63.

On to `CCCCCCCCCCCC(=O)O[C@H]1CC[C@@]2(C)C(=C[C@H](O)[C@H]3[C@@H]4CC[C@H]([C@H](C)CCCC(C)C)[C@@]4(C)CC[C@@H]32)C1`, for which the half-inhibitory concentration (IC50) in series [1] and in [2] was greater than 50 µM each time.

`CC(C)CCC[C@@H](C)[C@H]1CC[C@H]2[C@@H]3C[C@@H](O)[C@@]4(O)[C@@H](O)[C@@H](O)CC[C@]4(C)[C@H]3CC[C@]12C`: the inhibition result in series [3], in series [4], in [1], in series [10], in [8] and in [5] was “Dose-dependent effect” throughout. The inhibition entry in series [11] is “Dose-dependent effect”. In addition, the IC50 came to 17.1 µM in series [4]; 9.1 µM in [1]; 14.5 µM in series [10]; 5.1 µM in series [8]; 17.8 µM in series [9]; 12.7 µM in series [5]. Besides, the IC50 was determined as 14.5 µM in [11] and 20.4 µM in [7]. The Activity entry in [9] and in series [7] was “Non-toxic” throughout. Besides, the “Ratio IC50” value in series [6] amounted to 2.24.

With `CC(C)CCC[C@@H](C)[C@H]1CC[C@H]2[C@@H]3C(=O)C=C4C[C@@H](O)CC[C@]4(C)[C@H]3CC[C@]12C` [7-OXOCHOLESTEROL], the “Ratio IC50” value in series [6] is 1.26. For the same compound, the IC50 in series [7] was 32.3 µM.

Turning to `CC(=O)O[C@@H]1[C@H]2[C@@H]3CC[C@H]([C@H](C)CCCC(C)C)[C@@]3(C)CC[C@@H]2[C@@]2(C)CC[C@H](O)C[C@]2(O)[C@@H]1O`, the IC50 in series [1] was 17 µM; in [2], 15.5 µM; in [7], 15.8 µM. Further, the “Ratio IC50” value in [6] is recorded as 0.93.

Regarding `CC(C)CCC[C@@H](C)[C@H]1CC[C@H]2[C@@H]3CC(=O)[C@@]4(O)C[C@@H](O)CC[C@]4(C)[C@H]3CC[C@]12C`, in series [6], the “Ratio IC50” value turned out to be 1.99. Besides, in series [7], the half-inhibitory concentration (IC50) stood at 33.9 µM.

As to `CC(=O)O[C@H]1CC[C@]2(C)[C@H]3CC[C@]4(C)[C@@H]([C@H](C)CCCC(C)C)CC[C@H]4[C@@H]3[C@@H](OC(C)=O)[C@@H](OC(C)=O)[C@@]2(O)C1`, the half-maximal inhibitory concentration (IC50) in series [1] was determined as 27 µM; in [2], 26.7 µM.

In the case of `CC(C)CCC[C@@H](C)[C@H]1CC[C@H]2[C@@H]3[C@@H](O)C=C4C[C@@H](O)CC[C@]4(C)[C@H]3CC[C@]12C`, the IC50 in series [10] was 16.4 µM. In addition, the “Ratio IC50” value in [6] stood at 3.13.

On to `CC(C)CCC[C@@H](C)[C@H]1CC[C@H]2[C@@H]3[C@@H](O)C=C4[C@@H](O)[C@@H](O)CC[C@]4(C)[C@H]3CC[C@]12C`, for which the figures for the IC50 in series [1] and in [7] were 15.4 µM and 25.6 µM, respectively. In addition, the “Ratio IC50” value in series [6] is on record as 1.66.

In the case of `CC(C)CCC[C@@H](C)[C@H]1CC[C@H]2[C@@H]3C/C(=N\O)[C@@]4(O)C[C@@H](O)CC[C@]4(C)[C@H]3CC[C@]12C`, the IC50 in series [3] was determined as 15 µM; in [4] it was 15 µM; in [1] it was 11.9 µM; in series [10], 16.8 µM; in [9], 17.1 µM; in series [5], 13.2 µM. Also, the IC50 in [7] worked out at 23.7 µM. Moreover, the “Ratio IC50” value in series [6] was determined as 1.99.

As to `CO[C@]12C[C@@H](O)CC[C@]1(C)[C@H]1CC[C@]3(C)[C@@H]([C@H](C)CCCC(C)C)CC[C@H]3[C@@H]1C[C@H]2O`, in series [1], the IC50 came out at 36.1 µM.

With `CC(C)CCC[C@@H](C)[C@H]1CC[C@H]2[C@@H]3[C@@H](O)[C@@H](O)[C@@]4(O)C[C@@H](O)CC[C@]4(C)[C@H]3CC[C@]12C`, the inhibition result in series [3], in [4], in series [1], in series [10], in series [8] and in series [5] was “Dose-dependent effect” throughout. Also, the inhibition entry in series [11] was “Dose-dependent effect”. The concentration for half-maximal inhibition (IC50) is 17.3 µM in series [3]; 17.4 µM in series [4]; 13.9 µM in [1]; 20.2 µM in series [10]; 5.1 µM in series [8]; 19.3 µM in series [9]. For the same compound, the IC50 came out at 13.8 µM in [5], 13.1 µM in series [11] and 21.4 µM in series [7]. Also, the Activity entry in [9] and in [7] was “Non-toxic” each time. For the same compound, the “Ratio IC50” value in series [6] is on record as 1.54.

On to `CC(C)CCC[C@@H](C)[C@H]1CC[C@H]2[C@@H]3C(=O)C(O)=C4C[C@@H](O)CC[C@]4(C)[C@H]3CC[C@]12C`, for which the IC50 in [1] was 36.7 µM.

(Values after ChEMBL document CHEMBL1821637, “Selective cytotoxicity of oxysterols through structural modulation on rings A and B. Synthesis, in vitro evaluation, and SAR” (J Med Chem, 2011).)
